# Source: PMC2914798 (Biochimica et biophysica acta, 2010)
# [ ]: non-standard residue; d: D form. The star is where a group is joined. Dnp = O=[N+]([O-])c1ccc(*)c([N+](=O)[O-])c1; Mca = COc1ccc2c(CC(=O)*)cc(=O)oc2c1
# Assays:
# Type in all cases: biochemical
# Cath D [1] = biological target: T1, Cath D (Homo sapiens, UniProt P07339); assay: Kinetics of substrate e hydrolysis by Cath D
# Method in brief: (§1)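 Intramolecularly quenched Mca/Dnp FRET peptide, 5–100 µM, in 50 mM sodium acetate pH 4.0, with Cath E at 2.3, 4.5 or 6.8 nM, or Cath D up to 54 nM. Fluorescence (ex 340/em 405 nm) followed over 10 min. Initial velocity taken from the linear-phase slope. Vmax and Km from linear regression of the Hanes-Woolf plot (S/v vs S); kcat = Vmax/[Cath E]. Triplicate.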
# Cath E = biological target: T2, Cath E (Homo sapiens, UniProt P14091); assay: Michaelis-Menten kinetics of substrate e hydrolysis by Cath E; settings: 6.8 nM Cath E, 50 mM sodium acetate pH 4.0, 10 minutes, 37 °C
# T2 sequence (P14091 54-396): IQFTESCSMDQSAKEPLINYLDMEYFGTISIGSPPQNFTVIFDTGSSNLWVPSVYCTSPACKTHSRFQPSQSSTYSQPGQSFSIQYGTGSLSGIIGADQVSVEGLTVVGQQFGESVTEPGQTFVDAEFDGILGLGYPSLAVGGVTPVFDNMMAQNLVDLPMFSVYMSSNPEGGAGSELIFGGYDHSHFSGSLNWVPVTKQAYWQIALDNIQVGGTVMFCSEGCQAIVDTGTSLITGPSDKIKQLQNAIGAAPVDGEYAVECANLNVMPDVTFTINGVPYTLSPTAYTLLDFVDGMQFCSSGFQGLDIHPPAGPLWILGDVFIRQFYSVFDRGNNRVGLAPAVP
# Method in brief: as §1
# Cath D [2] = biological target: T1, Cath D; assay: Enzyme digestion and cleavage site identification, Cath D; settings: high dose of Cath D, overnight hydrolysis; data not shown
# T1 sequence (P07339 65-412): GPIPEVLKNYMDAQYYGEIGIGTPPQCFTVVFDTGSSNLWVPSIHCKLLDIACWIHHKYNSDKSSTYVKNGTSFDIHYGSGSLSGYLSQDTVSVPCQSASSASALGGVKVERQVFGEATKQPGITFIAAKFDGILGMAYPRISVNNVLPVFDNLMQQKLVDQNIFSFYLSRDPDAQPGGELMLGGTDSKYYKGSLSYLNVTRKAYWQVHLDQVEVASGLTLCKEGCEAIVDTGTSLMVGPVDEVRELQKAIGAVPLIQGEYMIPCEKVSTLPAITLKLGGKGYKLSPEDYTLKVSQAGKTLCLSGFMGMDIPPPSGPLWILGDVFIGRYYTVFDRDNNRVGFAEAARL
substance,measurement,setting,value
Mca-AGFSLPAK(Dnp)[dR]-NH2 (SMILES COc1ccc2c(CC(=O)N[C@@H](C)C(=O)NCC(=O)N[C@@H](Cc3ccccc3)C(=O)N[C@@H](CO)C(=O)N[C@@H](CC(C)C)C(=O)N3CCC[C@H]3C(=O)N[C@@H](C)C(=O)N[C@@H](CCCCNc3ccc([N+](=O)[O-])cc3[N+](=O)[O-])C(=O)N[C@H](CCCNC(=N)N)C(N)=O)cc(=O)oc2c1) [Substrate e],"Kcat/Km (catalytic efficiency), Cath D","Cath D [1]; up to 54 nM Cath D, same measurement conditions (50 mM sodium acetate pH 4.0)",NM ^§
same,cleavage by Cath D,"Cath D [1]; up to 54 nM of Cath D, 50 mM sodium acetate pH 4.0",no measurable cleavage
same,"Kcat/Km (catalytic efficiency), Cath E",Cath E,16.7 µM^−1.S^−1
same,cleavage sites by Cath D,Cath D [2],"two minor cleavage sites were identified, one is between the P1 and P1’ sites (-Leu^5-Pro^6-) and a secondary site was found between P3 and P4 positions (-Gly^2-Phe^3-)"
